According to ChEMBL document CHEMBL3393037, “Design, synthesis, and biological evaluation of aminothiazole derivatives against the fungal pathogens Histoplasma capsulatum and Cryptococcus neoformans” (Bioorg Med Chem, 2015):
Converted amounts (≈) assume the structure as drawn.

Tests used:
[1] = Antifungal activity against Histoplasma capsulatum G217B ATCC 26032 assessed as inhibition of visible growth after 5 days; assay type: functional
In short: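 Wild-type G217B yeasts kept in HMM at 37 °C under 5% CO2. Wells held 2×10^5 yeasts (hemocytometer count) with a two-fold dilution series from 40 to 0.078 µM, at 1% DMSO in the top dilution. Plates were agitated twice daily and growth followed by A595 over 5 days. MIC is the lowest concentration with no visible growth on visual inspection of the plates.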

Cryptococcus neoformans = test: Antifungal activity against Cryptococcus neoformans MATalpha serotype A strain H99 assessed as inhibition of visible growth after 5 days; assay type: functional; conditions: MATalpha serotype A strain H99, 120 h
[2] = Cytotoxicity against human HepG2 cells after 72 hrs by crystal violet staining method; assay type: cell-based; conditions: for MCC at 72 h: read-out: MIC; for CC50 at 72 h: read-out: MIC50
In short: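 HepG2 cells in MEM with 10% FBS and 2 mM L-glutamine were seeded at 1×10^4 per well and left to adhere overnight. Compound was added at 0.3 to 80 µM for 72 h. Cells were fixed in 3% paraformaldehyde, stained with 0.1% crystal violet, and the dye taken up in 10% acetic acid and read at A590. Values were normalised to DMSO-matched controls, in triplicate.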

[3] = Selectivity index, ratio of MIC50 for human HepG2 cells to MIC50 for Histoplasma capsulatum strain G217B ATCC 26032
[4] = Cytotoxicity against mouse P388D1 […] cells after 48 hrs by crystal violet staining method; assay type: cell-based; conditions: P388D1, 48 h

SMILES | MIC [1] [µM] | MIC50 [1] [µM] | MIC (Cryptococcus neoformans) [µM] | MIC50 (Cryptococcus neoformans) [µM] | MCC at 72 h [2] [µM] | Ratio [3] | CC50 at 72 h [2] [µM] | IC50 [4] [µM]
COc1ccc(Cc2cnc(NC(=O)/C=C/c3ccco3)s2)cc1 | > 20 | > 10 | – | – | – | – | – | –
O=C(CCC1CCCCC1)Nc1ncc(CC2CCCCC2)s1 | 5 (≈ 1.67 µg/mL) | 0.8 (≈ 0.268 µg/mL) | > 20 | 9.6 (≈ 3.21 µg/mL) | – | – | – | –
O=C(Nc1ncc(Cc2ccc3ccccc3c2)s1)C12CC3CC(CC(C3)C1)C2 | > 20 | > 10 | – | – | – | – | – | –
O=C(Nc1ncc(Cc2ccccc2)s1)c1cnc(-c2cccs2)s1 | > 20 | > 10 | – | – | – | – | – | –
O=C(Nc1ncc(Cc2cccc3ccccc23)s1)C12CC3CC(CC(C3)C1)C2 | > 20 | > 10 | – | – | – | – | – | –
O=C(Nc1ncc(Cc2ccccc2)s1)C1CCSCC1 | 10 (≈ 3.18 µg/mL) | 4.8 (≈ 1.53 µg/mL) | – | – | – | – | – | –
CC(C)C(=O)Nc1ncc(Cc2cccc3ccccc23)s1 | 2.5 (≈ 0.776 µg/mL) | 1.5 (≈ 0.466 µg/mL) | > 20 | > 10 | – | – | – | –
O=C(Nc1ncc(CC2CCCCC2)s1)C1CCCCC1 | 2.5 (≈ 0.766 µg/mL) | 0.7 (≈ 0.215 µg/mL) | > 20 | > 10 | – | – | – | –
O=C(Nc1nc(C23CC4CC(CC(C4)C2)C3)cs1)c1ccccc1 | 10 (≈ 3.38 µg/mL) | 3.1 (≈ 1.05 µg/mL) | 20 (≈ 6.77 µg/mL) | 8.3 (≈ 2.81 µg/mL) | – | – | – | –
O=C(Nc1ncc(Cc2ccccc2)s1)c1ccccc1 | > 20 | > 10 | – | – | – | – | – | –
NC(=O)c1cc(-c2ccccc2)sc1NC(=O)c1ccc2c(c1)OCCO2 | – | 2.5 (≈ 0.951 µg/mL) | – | – | 10 | – | – | –
O=C(Nc1ncc(Cc2ccccc2)s1)C(F)(F)F | > 20 | > 10 | – | – | – | – | – | –
O=C(Nc1ncc(Cc2ccccc2)s1)C1CCCC1 | 5 (≈ 1.43 µg/mL) | 1.6 (≈ 0.458 µg/mL) | 10 (≈ 2.86 µg/mL) | 3.6 (≈ 1.03 µg/mL) | – | >24 | > 40 | –
O=C(Nc1ncc(Cc2ccccc2)s1)N1CCOCC1 | > 20 | > 10 | – | – | – | – | – | –
O=C(CCC1CCCCC1)Nc1ncc(Cc2cccc3ccccc23)s1 | 1.3 (≈ 0.492 µg/mL) | 0.4 (≈ 0.151 µg/mL) | > 20 | > 10 | – | >100 | > 40 | –
O=C(Nc1ncc(-c2ccccc2)s1)C1CCCC1 | > 20 | > 10 | – | – | – | – | – | –
O=C(CCC1CCCCC1)Nc1ncc(Cc2ccc3ccccc3c2)s1 | > 20 | > 10 | – | – | – | – | – | –
O=C(Nc1ncc(Cc2ccccc2)s1)C1COc2ccccc2C1 (stereo not given) | > 20 | > 10 | – | – | – | – | – | –
O=C(CCC1CCCCC1)Nc1ncc(Cc2ccccc2F)s1 | 2.5 (≈ 0.866 µg/mL) | 1 (≈ 0.346 µg/mL) | > 20 | > 10 | – | – | – | –
CC(C)C(=O)Nc1nc(C23CC4CC(CC(C4)C2)C3)cs1 | > 20 | > 10 | – | – | – | – | – | –
CC(C)C(=O)Nc1ncc(Cc2ccc3ccccc3c2)s1 | 20 (≈ 6.21 µg/mL) | 4.5 (≈ 1.4 µg/mL) | – | – | – | – | – | –
O=C(Nc1ncc(Cc2cccc3ccccc23)s1)C(F)(F)F | > 20 | > 10 | – | – | – | – | – | –
O=C(CCC1CCCCC1)Nc1ncc(Cc2ccccc2)s1 | 1.3 (≈ 0.427 µg/mL) | 0.7 (≈ 0.23 µg/mL) | > 20 | > 10 | – | >44 | > 40 | –

SMILES | MIC [1] [µM] | MIC50 [1] [µM] | MIC (Cryptococcus neoformans) [µM] | MIC50 (Cryptococcus neoformans) [µM] | MCC at 72 h [2] [µM] | Ratio [3] | CC50 at 72 h [2] [µM] | IC50 [4] [µM]
O=C(CCC1CCCCC1)Nc1ncc(Cc2cccc(Cl)c2)s1 | 2.5 (≈ 0.907 µg/mL) | 1.1 (≈ 0.399 µg/mL) | > 20 | > 10 | – | 65 | 39 | –
CC(C)C(=O)Nc1ncc(CC2CCCCC2)s1 | > 20 | > 10 | – | – | – | – | – | –
Nc1ncc(Cc2ccccc2)s1 | > 20 | > 10 | – | – | – | – | – | –
O=C(Nc1ncc(Cc2ccccc2)s1)C1CCOCC1 | > 20 | > 10 | – | – | – | – | – | –
O=C(Nc1nc(C23CC4CC(CC(C4)C2)C3)cs1)C1CCCC1 | 20 (≈ 6.61 µg/mL) | 7.4 (≈ 2.45 µg/mL) | – | – | – | – | – | –
O=C(Nc1ncc(Cc2ccccc2)s1)N1CCCC1 | > 20 | > 10 | – | – | – | – | – | –
O=C(Nc1ncc(Cc2ccccc2)s1)N1CCCCC1 | > 20 | > 10 | – | – | – | – | – | –
O=C(CC1CCCCC1)Nc1ncc(Cc2ccc3ccccc3c2)s1 | 20 (≈ 7.29 µg/mL) | 5.7 (≈ 2.08 µg/mL) | – | – | – | – | – | –
CC(C)(C)OC(=O)Nc1ncc(C(O)c2ccccc2)s1 (stereo not given) | > 20 | > 10 | – | – | – | – | – | –
O=C(Nc1ncc(Cc2ccccc2)s1)C12CC3CC(CC(C3)C1)C2 | 10 (≈ 3.53 µg/mL) | 5 (≈ 1.76 µg/mL) | – | – | – | – | – | –
O=C(CC1CCCCC1)Nc1ncc(Cc2ccccc2)s1 | 2.5 (≈ 0.786 µg/mL) | 0.7 (≈ 0.22 µg/mL) | > 20 | > 10 | – | >44 | > 40 | –
O=C(CCC1CCCCC1)Nc1ncc(-c2ccccc2)s1 | > 20 | > 10 | – | – | – | – | – | –
O=C(Nc1ncc(Cc2ccccc2)s1)C1CCCCC1 | 5 (≈ 1.5 µg/mL) | 1.6 (≈ 0.481 µg/mL) | 5 (≈ 1.5 µg/mL) | 1.3 (≈ 0.391 µg/mL) | – | >21 | > 40 | –
O=C(CCC1CCCCC1)Nc1ncc(Cc2ccc(F)cc2)s1 | > 20 | > 10 | – | – | – | – | – | –
O=C(Nc1ncc(Cc2cccc3ccccc23)s1)C1CCCC1 | 1.3 (≈ 0.437 µg/mL) | 0.8 (≈ 0.269 µg/mL) | 1.3 (≈ 0.437 µg/mL) | 0.8 (≈ 0.269 µg/mL) | – | >57 | > 40 | –
CN1CCC(C(=O)Nc2ncc(Cc3ccccc3)s2)CC1 | > 20 | > 10 | – | – | – | – | – | –
O=C(CCC1CCCCC1)Nc1ncc(Cc2ccccc2Cl)s1 | 2.5 (≈ 0.907 µg/mL) | 0.9 (≈ 0.327 µg/mL) | > 20 | > 10 | – | – | – | –
O=C(Nc1ncc(Cc2cccc3ccccc23)s1)C1CCCCC1 | 0.6 (≈ 0.21 µg/mL) | 0.4 (≈ 0.14 µg/mL) | 0.6 (≈ 0.21 µg/mL) | 0.4 (≈ 0.14 µg/mL) | – | 97 | 39 | 54
O=C(Nc1ncc(Cc2cccc3ccccc23)s1)c1ccccc1 | > 20 | > 10 | – | – | – | – | – | –
O=C(Nc1ncc(-c2ccccc2)s1)C1CCCCC1 | > 20 | > 10 | – | – | – | – | – | –
O=C(CC1CCCCC1)Nc1ncc(Cc2cccc3ccccc23)s1 | 0.6 (≈ 0.219 µg/mL) | 0.4 (≈ 0.146 µg/mL) | > 20 | > 10 | – | 92 | 37 | –
O=C(CC1CCCCC1)Nc1nc(C23CC4CC(CC(C4)C2)C3)cs1 | > 20 | > 10 | – | – | – | – | – | –
O=C(CCC1CCCCC1)Nc1nc(-c2ccccc2)cs1 | > 20 | > 10 | – | – | – | – | – | –

SMILES | MIC [1] [µM] | MIC50 [1] [µM] | MIC (Cryptococcus neoformans) [µM] | MIC50 (Cryptococcus neoformans) [µM] | MCC at 72 h [2] [µM] | Ratio [3] | CC50 at 72 h [2] [µM] | IC50 [4] [µM]
O=C(CCC1CCCCC1)Nc1ncc(CCc2ccccc2)s1 | 2.5 (≈ 0.856 µg/mL) | 0.7 (≈ 0.24 µg/mL) | > 20 | > 10 | – | >50 | > 40 | –
O=C(Nc1ncc(Cc2ccc(F)cc2)s1)C1CCCCC1 | 20 (≈ 6.37 µg/mL) | 4.4 (≈ 1.4 µg/mL) | – | – | – | – | – | –
O=C(CC1CCCCC1)Nc1ncc(-c2ccccc2)s1 | > 20 | > 10 | – | – | – | – | – | –
CN(C(=O)CCC1CCCCC1)c1ncc(Cc2ccccc2)s1 | > 20 | > 10 | – | – | – | – | – | –
O=C(Nc1nc(-c2ccccc2)cs1)C1CCCC1 | > 20 | > 10 | – | – | – | – | – | –
O=C(Nc1ncc(CC2CCCCC2)s1)C12CC3CC(CC(C3)C1)C2 | > 20 | > 10 | – | – | – | – | – | –
O=C(CCC1CCCCC1)Nc1nnc(Cc2ccccc2)s1 | > 20 | > 10 | – | – | – | – | – | –
O=C(Nc1ncc(Cc2ccc3ccccc3c2)s1)c1ccccc1 | > 20 | > 10 | – | – | – | – | – | –
O=C(/C=C/C1CCCCC1)Nc1ncc(Cc2ccccc2)s1 | > 20 | > 10 | – | – | – | – | – | –
O=C(Nc1ncc(Cc2ccc3ccccc3c2)s1)C1CCCCC1 | > 20 | > 10 | – | – | – | – | – | –
Cc1cccc(Cc2cnc(NC(=O)C3CCC3)s2)c1 | – | 2.5 (≈ 0.716 µg/mL) | – | – | 20 | – | – | –
O=C(Nc1ncc(Cc2ccc(F)cc2)s1)C1CCCC1 | 20 (≈ 6.09 µg/mL) | 5.2 (≈ 1.58 µg/mL) | – | – | – | – | – | –
O=C(Nc1nc(C23CC4CC(CC(C4)C2)C3)cs1)C1CCCCC1 | 5 (≈ 1.72 µg/mL) | 2.5 (≈ 0.861 µg/mL) | > 20 | > 10 | – | – | – | –
O=C(Nc1ncc(CCc2ccccc2)s1)C1CCCC1 | 2.5 (≈ 0.751 µg/mL) | 0.9 (≈ 0.27 µg/mL) | 5 (≈ 1.5 µg/mL) | 2.7 (≈ 0.811 µg/mL) | – | – | – | –
O=C(Nc1ncc(CC2CCCCC2)s1)c1ccccc1 | 10 (≈ 3 µg/mL) | 4.6 (≈ 1.38 µg/mL) | – | – | – | – | – | –
CC(C)C(=O)Nc1ncc(Cc2ccccc2)s1 | 20 (≈ 5.21 µg/mL) | 6.7 (≈ 1.74 µg/mL) | – | – | – | – | – | –
O=C(CCC1CCCCC1)Nc1nc(C23CC4CC(CC(C4)C2)C3)cs1 | 20 (≈ 7.45 µg/mL) | 5.2 (≈ 1.94 µg/mL) | – | – | – | – | – | –
O=C(CCC1CCCCC1)Nc1ncc(Cc2cccc(C(F)(F)F)c2)s1 | > 20 | > 10 | – | – | – | – | – | –
O=C(CC1CCCCC1)Nc1ncc(CC2CCCCC2)s1 | > 20 | > 10 | – | – | – | – | – | –
Cc1nc(NC(=O)CCC2CCCCC2)sc1Cc1ccccc1 | > 20 | > 10 | – | – | – | – | – | –
O=C(CCC1CCCCC1)Nc1ncc(Cc2cccc(F)c2)s1 | 2.5 (≈ 0.866 µg/mL) | 0.8 (≈ 0.277 µg/mL) | > 20 | > 10 | – | 57 | 40 | –
